Screening results deposited in PubChem by Broad Institute.
PGC1a acetyl inh: inhibitors of PGC1a acetylation signal, primary screen, cell-based, U2OS, AlphaScreen, inhibitor mode; inhibition, % at 15.6 µM; 350,000 tested, 0.17% active; AlphaScreen anti-acetyl-lysine; with virally co-expressed GCN5 acetyltransferase; AID 651687, 2012;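 active = every replicate shows inhibition of at least 40%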;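 note: 0% = neutral control wells and 100% = positive control wells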
Ecoli rRNA inh: reduced GFP signal of wild-type E. coli, primary screen, bacterial rRNA inhibitor project, GFP/RFP fluorescence, OD600, single point | E. coli WT GFP vs humanized-ribosome RFP mutants, 24 h; stronger effect = lower value; DMSO median 0, no signal -100 | GFP signal change (wild-type ribosome), % (test concentration not listed) | 350,000 tested, 1.6% active;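 active = significant combined selectivity score with lowered wild-type GFP, culture density cut under 30%, mutant RFP and density less affected; inactive = any of these conditions unmet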
FN deposit inh: inhibitors of fibronectin matrix deposition, primary screen, AH1F cells, Alexa488-fibronectin fluorescence, plate reader | AH1F fibroblasts, overnight | inhibition, % at 12.6 µM | 350,000 tested, 0.086% active | AID 743247, 2014;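 active = mean inhibition across replicates of 30% or more, regardless of how many single replicates reach that level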;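 note: positive control wells lacked labelled fibronectin entirely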
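Material: AH1F fibroblasts assembling fluorescent fibronectin matrix; amount: 10000 AH1F cells/well; medium: DMEM, 2% serum; reagent: Alexa488-fibronectin, 24 nM final in well; dosing: single compound dose, delivered by pin transfer; incubation: 1 h adhesion, overnight exposure; detection: fluorescence after three HBSS washes, excitation 485 nm, emission 525 nm; measure: fibronectin deposition inhibition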
PglD DTNB: C. jejuni PglD acetyltransferase inhibitors, primary screen, biochemical, DTNB colorimetric, single point | purified PglD enzyme, DTNB colorimetric CoA detection | inhibition, % at 12.5 µM | 360,000 tested, 0.098% active | AID 602405, 2012; in the data active = inhibition above about 16%, passing the limit was not always enough
Env fusion inh: inhibitors of HIV-1 Env-driven cell-cell fusion, primary screen, HeLa-JRFL effector, CEM21 target cells, luciferase. inhibition, % at 12.3 µM. 360,000 tested, 1.1% active. AID 651610, 2012;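 active = mean replicate inhibition score of at least 50 and every replicate individually at or above 50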;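 note: 0% = plate neutral controls and 100% = maraviroc near 300 nM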
DENV2 CPE: inhibitors of DENV2 cytopathic effect, primary screen, cell-based, plate reader, single concentration; 350,000 tested, 1.7% active; AID 651640, 2012; CPE inhibition, % at 9.99 µM; DENV2-infected cells, cytopathic effect rescue; in the data active = CPE inhibition above about 20%, passing the limit was not always enough; tested in BHK-21 cells;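 note: 0% = median of neutral control wells and 100% = median of positive control wells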
The depositor's hits bear a star; ? = inconclusive; · = no result shown; ! = not confirmed by another sample; [ ] = remark or other dose. Sampled rows, rich in hits. Any-hit rate of the full collection: about 3.5%.

SMILES	PGC1a acetyl inh	Ecoli rRNA inh	FN deposit inh	PglD DTNB	Env fusion inh	DENV2 CPE
CC(C)NC(=O)N1C[C@H]2[C@@H](c3ccccc31)[C@H](CO)N2Cc1ccc(Cl)cc1	-5.2	-4.4	·	-3.4	·	4.2
N/C(=N\OC(=O)C1CC1)c1ccc([N+](=O)[O-])s1	-5.4	-55.1*	3.7	·	-16.5	-0.1
C[C@@H]1CN([C@H](C)CO)C(=O)c2cc(C3=CCCC3)cnc2O[C@@H]1CN(C)C(=O)c1ccccn1	-6.0	5.2	·	·	6.7[16.7 µM]	·
Cn1cc([N+](=O)[O-])c(C(=O)Nc2cc(Oc3ccccc3)cc([N+](=O)[O-])c2)n1	·	4.3	40.4*	·	-119.4	-5.1
C[C@@H]1CN([C@@H](C)CO)C(=O)Cc2cc(NS(=O)(=O)c3ccccc3)ccc2O[C@H]1CN(C)C(=O)Nc1ccccc1	8.0	-0.3	·	1.3	12.9[16.7 µM]	-11.3
COc1cccc(S(=O)(=O)N2C[C@@H](O)COC[C@@H]3O[C@@H](CC(=O)Nc4ccccc4)CC[C@H]32)c1	-1.4	-3.0	-3.8	2.6	-6.6[16.7 µM]	9.1
CO[C@@H]1CN(C)C(=O)c2ccc(NC(=O)Nc3ccc(Cl)cc3)cc2OC[C@@H](C)N(C(=O)Nc2c(C)noc2C)C[C@@H]1C	7.6	-5.1	3.8	-1.6	·	4.1
CCOC(=O)N(C)C[C@@H]1OCc2cn(nn2)CCCC(=O)N([C@H](C)CO)C[C@H]1C	-9.1	0.8	0.4	-3.8	57.2*	4.6
CC(=O)c1cnc2c(-c3ccccc3)c(C(F)(F)F)nn2c1C	·	·	10.4	·	-37.7	-1.8
O=C(Nc1nc(-c2ccccc2)cs1)c1ccc(S(=O)(=O)N2CCc3ccccc32)cc1	-10.6	-2.6	-7.9	-0.7	43.6	?
COC(CN(C(=O)CCl)C(C(=O)NC1CCCCC1)c1ccccc1C)OC (stereo not drawn)	·	7.9	2.4	·	58.7*	·
O=C(NCc1cccc(F)c1)Nc1nnc([C@H]2C[C@H](O)[C@@H](CO)O2)s1	-11.9	18.3	2.7	-2.5	-20.9	31.2*
Cc1nnc(SCC(=O)N2c3ccccc3C(C)(c3ccccc3)CC2(C)C)s1 (stereo not drawn)	·	·	1.7	·	61.6*	·
COc1ccccc1NC(=O)COc1ccc2ccccc2c1	·	-31.4*	·	1.3	-13.0	-11.8
COc1ccc(C(=O)NC(=S)Nc2ccc(CN3CCOCC3)cc2)cc1	2.3	-3.1	-10.5	5.4	-11.1	-8.6
N#CN=CN1CC=C(c2ccc(Cl)cc2)CC1	·	7.9	-0.7	·	62.9*	-8.6
COc1ccccc1-n1cnc2cc(NCc3ccccc3O)ccc21	-4.7	-17.9*	4.5	-1.2	-0.2	-1.6
O=C(c1cccc(F)c1)N1CCCCN2[C@H](C1)[C@@H](c1ccc(-c3ccncc3)cc1)[C@@H]2CO	-4.3	-5.8	·	2.4	·	9.3
COc1ccc(S(=O)(=O)Nc2ccc3c(c2)C(=O)N([C@@H](C)CO)C[C@@H](C)[C@H](CN(C)CC2CCCCC2)OCCCC[C@@H](C)O3)cc1	0.5	9.1	·	-6.1	-15.7[16.7 µM]	4.0
